Here are results for 17 molecules from ChEMBL document CHEMBL3259620, “Structure-activity relationships and molecular modelling of new 5-arylidene-4-thiazolidinone derivatives as aldose reductase inhibitors and potential anti-inflammatory agents” (Eur J Med Chem, 2014).

Calls of active or inactive are those of the source. No cut-off for these calls is given here.

The target in experiment [1] is Aldo-keto reductase family 1 member B1 (Bos taurus, UniProt P16116). In words: Inhibition of bovine aldose reductase assessed as oxidation of NADPH. In outline: (§1)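 AR purified from bovine lens (specific activity 1.2 U/mg), 5 mU per assay. Mixture of 0.25 M sodium phosphate pH 6.8, 4.67 mM D,L-glyceraldehyde, 0.11 mM NADPH, 0.38 M ammonium sulphate, 0.5 mM EDTA, 1% DMSO final. NADPH oxidation followed as absorbance decrease at 340 nm, 37 °C. IC50 by nonlinear fit to one-site competition log dose–inhibition curve.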

Experiment [2] concerns the target Aldo-keto reductase family 1 member B1 (Bos taurus) (UniProt P16116). As to the kind of experiment: Inhibition of bovine aldose reductase assessed as oxidation of NADPH at 50 uM. The gist of the method:
as §1

Experiment [3] concerns NCTC-2544. In words: Antiinflammatory activity in human NCTC-2544 cells assessed as reduction of IFN-gamma/histamine-induced-induced iNOS expression at 10 to 20 uM after 48 hrs by Western blot analysis. The format is functional, cell-based. In outline:
(§2)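 NCTC 2544 keratinocytes kept at 37 °C in 95% air/5% CO2, medium with 10% foetal calf serum plus penicillin/streptomycin, plated 1.5 × 10⁶ per dish 24 h beforehand. Stimulated with 200 U/ml IFN-γ and 10^-4 M histamine while exposed to compound; after 48 h, lysates (50 µg protein) run in Western blots against NF-κB p50 (nuclear activated form) or iNOS, signal normalized to α-tubulin. Each experiment at least three times in triplicate, mean ± SEM.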
In general terms: In western blotting, separated proteins are transferred to a membrane and probed.

The target of experiment [4] is T1, Nuclear factor NF-kappa-B complex (Homo sapiens) (UniProt Q00653+P19838+Q04206). As to the kind of experiment: Inhibition of IFN-gamma/histamine-induced NF-kappaB activation in human NCTC-2544 cells assessed as inhibition of nuclear translocation at 10 uM after 48 hrs by Western blot analysis relative to sorbinil. The experiment is classed as cell-based. In outline: as §2
T1 sequence (P19838 whole entry, looked up): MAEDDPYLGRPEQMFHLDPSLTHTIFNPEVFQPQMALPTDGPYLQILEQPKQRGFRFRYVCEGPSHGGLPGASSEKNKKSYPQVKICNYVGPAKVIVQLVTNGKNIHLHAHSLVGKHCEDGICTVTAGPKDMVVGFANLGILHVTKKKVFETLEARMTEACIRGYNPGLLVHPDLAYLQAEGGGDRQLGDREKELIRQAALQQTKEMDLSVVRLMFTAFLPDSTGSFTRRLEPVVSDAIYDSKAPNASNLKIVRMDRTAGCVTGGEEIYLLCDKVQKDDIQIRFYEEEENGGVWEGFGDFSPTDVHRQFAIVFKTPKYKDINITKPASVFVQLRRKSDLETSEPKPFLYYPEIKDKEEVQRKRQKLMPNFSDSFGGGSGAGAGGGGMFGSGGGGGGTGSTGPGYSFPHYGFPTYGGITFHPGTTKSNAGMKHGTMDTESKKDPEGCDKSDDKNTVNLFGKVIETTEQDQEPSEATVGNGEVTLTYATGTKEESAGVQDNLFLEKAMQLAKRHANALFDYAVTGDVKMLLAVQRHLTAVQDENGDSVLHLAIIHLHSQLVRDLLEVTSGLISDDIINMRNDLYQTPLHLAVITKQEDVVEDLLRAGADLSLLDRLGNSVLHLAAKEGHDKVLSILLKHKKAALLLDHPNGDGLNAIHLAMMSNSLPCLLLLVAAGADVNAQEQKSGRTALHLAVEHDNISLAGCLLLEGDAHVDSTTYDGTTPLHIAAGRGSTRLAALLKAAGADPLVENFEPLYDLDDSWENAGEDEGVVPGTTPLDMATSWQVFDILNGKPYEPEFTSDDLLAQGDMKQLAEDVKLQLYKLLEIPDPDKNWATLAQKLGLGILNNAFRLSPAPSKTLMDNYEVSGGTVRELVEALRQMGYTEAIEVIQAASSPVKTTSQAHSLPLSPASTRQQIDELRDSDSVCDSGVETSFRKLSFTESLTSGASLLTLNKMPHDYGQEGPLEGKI
T1 sequence (Q00653 whole entry, looked up): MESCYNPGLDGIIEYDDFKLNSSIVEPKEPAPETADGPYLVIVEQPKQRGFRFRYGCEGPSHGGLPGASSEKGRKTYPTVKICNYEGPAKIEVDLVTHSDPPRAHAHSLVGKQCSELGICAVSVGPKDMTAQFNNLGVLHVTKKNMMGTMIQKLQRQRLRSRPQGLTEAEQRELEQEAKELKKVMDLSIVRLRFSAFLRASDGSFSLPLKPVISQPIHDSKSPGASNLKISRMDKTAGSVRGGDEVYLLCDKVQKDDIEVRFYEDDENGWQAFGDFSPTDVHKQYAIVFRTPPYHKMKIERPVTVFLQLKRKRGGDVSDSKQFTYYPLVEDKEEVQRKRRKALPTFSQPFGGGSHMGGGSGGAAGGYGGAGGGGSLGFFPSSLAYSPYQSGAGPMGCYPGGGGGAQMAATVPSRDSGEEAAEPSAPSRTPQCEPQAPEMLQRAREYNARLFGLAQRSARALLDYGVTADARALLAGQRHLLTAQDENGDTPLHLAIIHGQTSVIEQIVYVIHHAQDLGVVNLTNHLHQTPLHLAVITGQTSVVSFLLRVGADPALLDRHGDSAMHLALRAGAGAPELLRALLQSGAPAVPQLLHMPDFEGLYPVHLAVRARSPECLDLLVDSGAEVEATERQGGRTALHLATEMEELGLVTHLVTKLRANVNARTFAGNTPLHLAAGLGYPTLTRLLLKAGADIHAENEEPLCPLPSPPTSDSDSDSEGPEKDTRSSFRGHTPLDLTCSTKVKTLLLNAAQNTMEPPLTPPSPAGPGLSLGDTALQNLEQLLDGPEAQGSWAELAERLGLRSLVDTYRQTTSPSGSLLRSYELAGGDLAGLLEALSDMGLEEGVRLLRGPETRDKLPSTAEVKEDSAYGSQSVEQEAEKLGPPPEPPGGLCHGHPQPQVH
T1 sequence (Q04206 whole entry, looked up): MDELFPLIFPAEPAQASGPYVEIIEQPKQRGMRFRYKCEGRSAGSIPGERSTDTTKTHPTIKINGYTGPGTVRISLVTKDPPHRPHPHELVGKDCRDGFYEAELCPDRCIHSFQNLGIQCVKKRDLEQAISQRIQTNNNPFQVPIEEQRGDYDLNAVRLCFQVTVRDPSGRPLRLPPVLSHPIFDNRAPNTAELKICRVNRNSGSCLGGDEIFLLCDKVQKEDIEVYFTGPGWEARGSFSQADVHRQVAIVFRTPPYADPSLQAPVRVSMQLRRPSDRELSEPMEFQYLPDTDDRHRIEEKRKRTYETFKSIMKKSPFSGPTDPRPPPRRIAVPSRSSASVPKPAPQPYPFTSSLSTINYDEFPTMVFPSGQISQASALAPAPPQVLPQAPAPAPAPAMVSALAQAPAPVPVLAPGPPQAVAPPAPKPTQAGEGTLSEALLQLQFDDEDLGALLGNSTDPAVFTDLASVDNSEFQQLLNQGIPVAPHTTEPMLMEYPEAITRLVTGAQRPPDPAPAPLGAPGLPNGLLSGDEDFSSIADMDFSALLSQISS

Experiment [5] has as its target T1, Nuclear factor NF-kappa-B complex (Homo sapiens). In words: Inhibition of IFN-gamma/histamine-induced NF-kappaB activation in human NCTC-2544 cells assessed as inhibition of nuclear translocation at 10 to 20 uM after 48 hrs by Western blot analysis. The format is cell-based. In outline:
as §2

For experiment [6], the system named is NCTC-2544. As to the kind of experiment: Antiinflammatory activity in human NCTC-2544 cells assessed as reduction of IFN-gamma/histamine-induced-induced iNOS expression at 20 uM after 48 hrs by Western blot analysis relative to control level. The experiment is classed as functional, cell-based. The gist of the method:
as §2

Consider `NC(=O)COc1cccc(/C=C2\SC(=O)N(CC(=O)O)C2=O)c1`, for which the IC50 (as a rule, the point on the concentration scale where inhibition reaches its midpoint) in experiment [1] is 1010 nM.

Take `COc1cc(/C=C2\SC(=S)NC2=O)ccc1OCC(N)=O`: the IC50 in experiment [1] amounted to 11600 nM. Still for that read-out and setting: the result for `NC(=O)COc1ccc(/C=C2\SC(=O)N(CC(=O)O)C2=O)cc1` reads 560 nM.

As to `NC(=O)COc1ccc(/C=C2\SC(=S)NC2=O)cc1`, in experiment [2], the inhibition (usually the share of the control response that was lost under treatment) came to 34%.

As to `NC(=O)COc1cccc(/C=C2\SC(=S)N(CC(=O)O)C2=O)c1`, the IC50 in experiment [1] turned out to be 130 nM. The inhibition entry in experiment [3] was “inactive”. The inhibition entry in experiment [4] was “Active”. Moreover, the “NF-kappaB nuclear translocation inhibition (active/not active)” value in experiment [5] is “Active”. Consider `COc1ccc(/C=C2\SC(=S)NC2=O)cc1OCC(N)=O`, for which the inhibition result in experiment [6] and in experiment [3] was “Active” each time. The IC50 in experiment [1] is 9200 nM. The “NF-kappaB nuclear translocation inhibition (active/not active)” value in experiment [5] is “inactive”. Regarding `NC(=O)COc1cccc(/C=C2\SC(=O)NC2=O)c1`, the IC50 in experiment [1] worked out at 21500 nM. Same read-out and setting: as for `COc1ccc(/C=C2\SC(=O)NC2=O)cc1OCC(N)=O`, the figure is 22600 nM; as for `NC(=O)COc1ccc(/C=C2\SC(=S)N(CC(=O)O)C2=O)cc1`, 130 nM. As for `COc1cc(/C=C2\SC(=O)N(CC(=O)O)C2=O)ccc1OCC(N)=O`, the IC50 in experiment [1] was determined as 500 nM.

Turning to `COc1cc(/C=C2\SC(=S)N(CC(=O)O)C2=O)ccc1OCC(N)=O`, in experiment [1], the IC50 was determined as 110 nM. For the same molecule, the inhibition result in experiment [3] and in experiment [4] was “Active” throughout. Besides, the “NF-kappaB nuclear translocation inhibition (active/not active)” value in experiment [5] is “Active”.

Turning to `O=C1NC(=O)[C@@]2(CCOc3ccc(F)cc32)N1`, the inhibition entry in experiment [4] was “Active”.

Consider `COc1ccc(/C=C2\SC(=O)N(CC(=O)O)C2=O)cc1OCC(N)=O`, for which the IC50 in experiment [1] was 520 nM. With `NC(=O)COc1ccc(/C=C2\SC(=O)NC2=O)cc1`, the inhibition in experiment [2] was 40%. As to `NC(=O)COc1cccc(/C=C2\SC(=S)NC2=O)c1`, the inhibition result in experiment [6] and in experiment [3] was “Active” in each case. Also, the IC50 in experiment [1] turned out to be 8650 nM. The “NF-kappaB nuclear translocation inhibition (active/not active)” value in experiment [5] was “inactive”. Consider `COc1ccc(/C=C2\SC(=S)N(CC(=O)O)C2=O)cc1OCC(N)=O`, for which the inhibition result in experiment [6], in experiment [3] and in experiment [4] was “Active” throughout. For the same molecule, the IC50 in experiment [1] was determined as 130 nM. Further, the “NF-kappaB nuclear translocation inhibition (active/not active)” value in experiment [5] was “Active”.

As for `COc1cc(/C=C2\SC(=O)NC2=O)ccc1OCC(N)=O`, the IC50 in experiment [1] was found to be 33900 nM.
